Here are results for three compounds from ChEMBL document CHEMBL1141138, “A novel immunostimulator, N-[alpha-O-benzyl-N-(acetylmuramyl)-L-alanyl-D-isoglutaminyl]-N6-trans-(m-nitrocinnamoyl)-L-lysine, and its adjuvancy on the hepatitis B surface antigen” (J Med Chem, 2005).

Each structure is given as a SMILES string. Values joined by “and” are separate entries in the source; they are usually repeats but may differ in a detail not shown here. Identical values can stand only once.

A short description of series [1]: Effect of compound (10e-6 mol/L) on secretion of Interleukin-2 treated with bone marrow-derived dendritic cells in absence of lipopolysaccharide. Type of series: functional, Mus musculus. Summed up:
(§1)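 BMDCs came from BALB/c bone marrow adherent cells grown with IL-4 and GM-CSF (10 ng/mL each); half the medium was renewed every other day. On day 5 cells were preincubated with compound for 30 min, then held ±LPS (1.0 μg/mL) for 48 h. Supernatant IL-2 and IL-12 (pg/mL) were measured by sandwich ELISA. Detection limits were 15.0 and 7.8 pg/mL.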

The nature of series [2]: Effect of compound (10e-7 mol/L) on secretion of Interleukin-12 treated with bone marrow-derived dendritic cells in presence of lipopolysaccharide. The class given is functional, Mus musculus. Summed up: as §1
A short description of series [3]: Effect of compound (10e-7 mol/L) on secretion of Interleukin-12 treated with bone marrow-derived dendritic cells in absence of lipopolysaccharide. The class given is functional, Mus musculus. Summed up:
as §1

A short description of series [4]: Effect of compound (10e-9 mol/L) on secretion of Interleukin-2 treated with bone marrow-derived dendritic cells in presence of lipopolysaccharide. Type of series: functional, Mus musculus. An outline of the steps:
as §1

Series [5] can be described thus: Effect of compound (10e-7 mol/L) on secretion of Interleukin-2 treated with bone marrow-derived dendritic cells in presence of lipopolysaccharide. Type of series: functional, Mus musculus. Summed up:
as §1

A short description of series [6]: In vivo toxicity (100 mg/kg) is assessed as mass index in mice thymus cells. Type of series: organism-based. The conditions noted are these: mouse.
The species entered for series [7] is Mus musculus. As to the kind of experiment: Effect of compound (10e-7 mol/L) on rate of proliferation of murine splenocytes in presence of concanavalin A compared to control. Type of series: functional. An outline of the steps:
(§2)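 Normal murine splenocytes were exposed to compound with or without concanavalin A (2 μg/mL) for 72 h. Proliferation was read by MTT as OD570. Increased rate (%) was taken versus the matching control without or with ConA. Mean ± SD.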

A short description of series [8]: In vivo toxicity (100 mg/kg) is assessed as increase in mass index of mice thymus cells relative to control (44.1+/-5.13). The conditions noted are these: mouse. Type of series: organism-based.
The species named for series [9] is Mus musculus. Briefly: Effect of compound (10e-9 mol/L) on rate of proliferation of murine splenocytes in presence of concanavalin A compared to control. Type of series: functional. Summed up: as §2
Series [10] in a line: In vivo toxicity (100 mg/kg) is assessed as mass index in mice spleen cells. The class given is organism-based. The conditions noted are these: mouse.
The nature of series [11]: In vivo toxicity (500 mg/kg) is assessed as mass index in mice spleen cells. Type of series: organism-based. The conditions noted are these: mouse.
The nature of series [12]: In vivo toxicity (100 mg/kg) is assessed as increase in mass index of mice spleen cells relative to control (56.4+/-11.5). The class given is organism-based. The note with it: mouse.
Series [13] is described as follows: Effect of compound (10e-9 mol/L) on secretion of Interleukin-12 treated with bone marrow-derived dendritic cells in presence of lipopolysaccharide. The class given is functional, Mus musculus. An outline of the steps:
as §1

The species named for series [14] is Mus musculus. Briefly: Effect of compound (10e-8 mol/L) on rate of proliferation of murine splenocytes in presence of concanavalin A compared to control. The class given is functional. Summed up: as §2
Series [15] can be described thus: In vivo toxicity (500 mg/kg) is assessed as increase in mass index of mice spleen cells relative to control (56.4+/-11.5). The class given is organism-based. The note with it: mouse.
Series [16] concerns Mus musculus. Briefly: Effect (0.5 mg/kg/day*7 days, i.v.) on cyclophosphamide (CY, i.p.) treated mice (immunosuppressed animal model) assessed by CD4+/CD8+ ratio in peripheral blood mononuclear cells. Type of series: functional.
Series [17] is filed under the species Mus musculus. As to the kind of experiment: Effect of compound (10e-6 mol/L) on rate of proliferation of murine splenocytes in absence of concanavalin A compared to control. The class given is functional. An outline of the steps: as §2
Series [18] can be described thus: Effect of compound (10e-8 mol/L) on secretion of Interleukin-12 treated with bone marrow-derived dendritic cells in presence of lipopolysaccharide. Type of series: functional, Mus musculus. Summed up:
as §1

Series [19] can be described thus: Effect of compound (10e-6 mol/L) on secretion of Interleukin-12 treated with bone marrow-derived dendritic cells in absence of lipopolysaccharide. Type of series: functional, Mus musculus. An outline of the steps:
as §1

The nature of series [20]: Effect of compound (10e-6 mol/L) on secretion of Interleukin-2 treated with bone marrow-derived dendritic cells in presence of lipopolysaccharide. Type of series: functional, Mus musculus. An outline of the steps: as §1
Series [21] in a line: Effect of compound (10e-8 mol/L) on secretion of Interleukin-12 treated with bone marrow-derived dendritic cells in absence of lipopolysaccharide. Type of series: functional, Mus musculus. Summed up: as §1
Series [22] is described as follows: Effect of compound (10e-7 mol/L) on secretion of Interleukin-2 treated with bone marrow-derived dendritic cells in absence of lipopolysaccharide. Type of series: functional, Mus musculus. An outline of the steps: as §1
The subject of series [23] is Mus musculus. Briefly: Effect (10 mg/kg/day*7 days, i.v.) on cyclophosphamide (CY, i.p.) treated mice (immunosuppressed animal model) assessed by CD4+/CD8+ ratio in peripheral blood mononuclear cells. The class given is functional. An outline of the steps:
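Male C57BL/6J mice given cyclophosphamide 30 (mg/kg)/day ip for 5 consecutive days, then randomized and dosed iv for 7 consecutive days. PBMCs collected on day 8; ratio of CD3+CD4+ to CD3+CD8+ T cells measured by flow cytometry (CD4-FITC, PE anti-CD8 staining). n = 3.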

Series [24] is described as follows: Effect of compound (10e-8 mol/L) on secretion of Interleukin-2 treated with bone marrow-derived dendritic cells in presence of lipopolysaccharide. Type of series: functional, Mus musculus. Summed up: as §1
Series [25] is filed under the species Mus musculus. Briefly: Effect of compound (10e-7 mol/L) on rate of proliferation of murine splenocytes in absence of concanavalin A compared to control. The class given is functional. An outline of the steps: as §2
Series [26] has as its system Mus musculus. Briefly: Effect (2.0 mg/kg/day*7 days, i.v.) on cyclophosphamide (CY, i.p.) treated mice (immunosuppressed animal model) assessed by CD4+/CD8+ ratio in peripheral blood mononuclear cells. The class given is functional.
Series [27] is described as follows: In vivo toxicity (500 mg/kg) is assessed as mass index in mice thymus cells. The class given is organism-based. The conditions noted are these: mouse.
Series [28] has as its system P815. Briefly: In vitro stimulatory effect on specific release of allogenic CTL cytotoxicity on P815 cells mediated by BMDC in presence of LPS. Type of series: functional, Mus musculus. An outline of the steps: (§3)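 BALB/c (H-2d) BMDCs were pretreated with compound ±LPS for 24 h, then cocultured in quadruplicate with C57BL/6J (H-2b) splenocytes. Effectors harvested on day 6 were set to 5 × 10^5 cells and incubated with 1 × 10^4 P815 (H-2d) targets for 5 h. LDH release was read at OD450. Specific release = (E−S)/(M−S)×100; maximum release used 1% Triton X-100.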

Series [29] is filed under the species Mus musculus. As to the kind of experiment: Effect of compound (10e-6 mol/L) on rate of proliferation of murine splenocytes in presence of concanavalin A compared to control. Type of series: functional. An outline of the steps: as §2
Series [30] is described as follows: Effect of compound (10e-8 mol/L) on secretion of Interleukin-2 treated with bone marrow-derived dendritic cells in absence of lipopolysaccharide. Type of series: functional, Mus musculus. Summed up: as §1
Series [31] is filed under the species Mus musculus. Briefly: Effect of compound (10e-9 mol/L) on rate of proliferation of murine splenocytes in absence of concanavalin A compared to control. The class given is functional. An outline of the steps: as §2
Series [32] concerns P815. As to the kind of experiment: In vitro stimulatory effect on increased rate of allogenic CTL cytotoxicity on P815 cells mediated by BMDC in presence of LPS. Type of series: functional, Mus musculus. Summed up: as §3
The species named for series [33] is Mus musculus. As to the kind of experiment: Effect of compound (10e-8 mol/L) on rate of proliferation of murine splenocytes in absence of concanavalin A compared to control. The class given is functional. Summed up: as §2
Another series deals with P388. Briefly: Increased inhibitory ratio against P388 mice tumor cells compared to control. The class given is functional, Mus musculus. Summed up:
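Thioglycollate-elicited peritoneal macrophages from C57BL/6J mice (harvested 3 days after ip TG) were coincubated with P388 leukemia cells and compound for 72 h. P388 with compound alone served as the toxicity control. Surviving tumor cells were read by MTT at 570 nm, reference 630 nm. The inhibitory ratio was taken versus control.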

A short description of series [34]: Effect of compound (10e-6 mol/L) on secretion of Interleukin-12 treated with bone marrow-derived dendritic cells in presence of lipopolysaccharide. Type of series: functional, Mus musculus. An outline of the steps: as §1
Series [35] relates to P815. As to the kind of experiment: In vitro stimulatory effect on specific release of allogenic CTL cytotoxicity on P815 cells mediated by BMDC in absence of LPS. Type of series: functional, Mus musculus. An outline of the steps:
as §3

Series [36] has as its system P815. Briefly: In vitro stimulatory effect on increased rate of allogenic CTL cytotoxicity on P815 cells mediated by BMDC in absence of LPS. The class given is functional, Mus musculus. Summed up:
as §3

With `CC(=O)N[C@H]1[C@@H](OCc2ccccc2)O[C@H](CO)[C@@H](O)[C@@H]1O[C@H](C)C(=O)N[C@@H](C)C(=O)N[C@H](CCC(=O)N[C@@H](CCCCNC(=O)/C=C/c1cccc([N+](=O)[O-])c1)C(N)=O)C(N)=O`, the Activity was 103 pg/mL in [1]; 838 pg/mL in series [2]; 786 pg/mL in [3]; 94.8 pg/mL in series [4]; 117 pg/mL in [5]; 800 pg/mL in series [13]. Further, the Activity in series [18] came out at 819 pg/mL; in [19], 918 pg/mL; in series [20], 132 pg/mL; in series [21], 725 pg/mL; in [22], 76 pg/mL; in [24], 107 pg/mL. For the same compound, the Activity in series [30] worked out at 60 pg/mL; in series [34] it was 988 pg/mL. Also, the Mass index in [6] is 42.8 mg/10g body weight; in series [8], -1.4% and -2.8%; in series [10], 59.9 mg/10g body weight; in series [11] it was 86.1 mg/10g body weight; in series [12], 6%; in [15] it was 53%. Also, in series [27], the Mass index amounted to 43.5 mg/10g body weight. In addition, the Increase is recorded as 38% in the series filed under Mus musculus [7]; 7.8% in the series filed under Mus musculus [9]; 15% in the series listed under Mus musculus [14]; 191% in the series listed under Mus musculus [17]; 75% in the series listed under Mus musculus [25]; 82% in the series filed under Mus musculus [29]. Further, the Increase in the series filed under Mus musculus [31] was 5.41%; in the series with P815 [32] it was 82% and 49% and 28%; in the series filed under Mus musculus [33] it was 27.3%. For the same compound, the Ratio in the series on Mus musculus [16] stood at 3.18; in the series with Mus musculus [23], 4.47; with Mus musculus [26] it was 4.14. Besides, the Release in the series on P815 [28] is 35.7% and 31.3% and 28.5% and 23.8%. Further, the IR with P388 was found to be 71%.

As to `O=P1(N(CCCl)CCCl)NCCCO1` (stereo not drawn) [CYCLOPHOSPHAMIDE ANHYDROUS], in the series on Mus musculus [23], the Ratio was 2.4.

`CCCCCCCCCCCCCCCCCC(=O)NCCCC[C@H](NC(=O)CC[C@@H](NC(=O)[C@H](C)NC(=O)[C@@H](C)O[C@H]1[C@H](O)[C@@H](CO)OC(O)[C@@H]1NC(C)=O)C(N)=O)C(=O)O` (stereo partly drawn) [ROMURTIDE]: the Increase in the series filed under Mus musculus [17] is listed as 122%; in the series filed under Mus musculus [29], 67%; with P815 [32] it was 45%; in the series on P815 [36] it was 187%. Moreover, the results for the Release in the series on P815 [28] and with P815 [35] were 30.7% and 31.7%, respectively. Moreover, the IR in the series on P388 amounted to 45%.
